From PubChem BioAssay
C2C12 statin – suppression of simvastatin myotoxicity; C2C12 myotubes + simvastatin, ATP luminescence, 48 h; scaled: DMSO 0, geranylgeraniol control 100; rescue of ATP level, % at 7.49 µM; actives 0.78% (n = 330,000); AID 602340;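 active means mean ATP rescue above about 67%, or every replicate alone reaching that limit, limit read from the data, passing the limit was not always enough; inconclusive means no clear call, values can overlap the other calls; inactive means mean under the limit and some replicate under it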;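 further: myotubes were challenged with 10 µM simvastatin during compound exposure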
XiGFP reactiv – reactivates the inactive X chromosome in mouse fibroblasts; XiGFP mouse fibroblasts, % GFP-positive cells imaging, 3 d; cells co-treated with 5-aza-dC sensitizer; scaled so ellipticine positive control = 100%; activation, % at 7.58 µM; actives 0.055% (n = 360,000);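 active means mean normalized replicate activation at least 10% and every replicate at or above 10%; inconclusive means only one of the two criteria met; inactive means mean below 10% and not all replicates reach 10%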
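Material: SV40-immortalized XiGFP fibroblast cells, line 68-5-11 | Buffer or medium: DMEM containing 5-aza-dC | Dosing: One concentration, pinned | Times: 3 d treatment, 15 min room-temperature fixation | Controls: Ellipticine 6 µM positive control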
E-selectin induc – induces E-selectin expression in human endothelial cells | HUVEC E-selectin immunofluorescence imaging; normalized: neutral wells 0, TNF-alpha wells 100 | activation, % at 7.58 µM | actives 0.37% (n = 260,000);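 active means mean E-selectin-positive cell signal at least 10% of the positive control, reached in at least 60% of replicates, without over 20% cell loss; inconclusive means no rule given, readout overlaps actives, possibly toxicity-flagged; inactive means the rest, including those meeting only one limit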
Target sequence (P16581 whole entry, looked up): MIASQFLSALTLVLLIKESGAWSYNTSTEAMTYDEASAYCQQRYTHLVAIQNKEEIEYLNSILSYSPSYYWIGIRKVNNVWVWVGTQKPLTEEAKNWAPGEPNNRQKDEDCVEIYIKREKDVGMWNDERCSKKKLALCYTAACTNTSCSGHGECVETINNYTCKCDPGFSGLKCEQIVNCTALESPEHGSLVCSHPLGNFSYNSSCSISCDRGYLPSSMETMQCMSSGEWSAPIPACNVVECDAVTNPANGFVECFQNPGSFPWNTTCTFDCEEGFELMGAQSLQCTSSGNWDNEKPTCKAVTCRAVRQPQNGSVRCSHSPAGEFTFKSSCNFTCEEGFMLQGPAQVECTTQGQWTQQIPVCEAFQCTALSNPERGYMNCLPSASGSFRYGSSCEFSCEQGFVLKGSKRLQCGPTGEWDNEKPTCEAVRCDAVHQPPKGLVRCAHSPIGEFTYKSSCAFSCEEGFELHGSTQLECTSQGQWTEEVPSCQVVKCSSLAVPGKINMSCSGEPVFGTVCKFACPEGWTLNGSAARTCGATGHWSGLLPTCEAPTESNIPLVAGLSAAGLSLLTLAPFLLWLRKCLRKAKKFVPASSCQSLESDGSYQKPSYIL
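assay system = HUVEC, human umbilical vein endothelial cells | input = 3,000 HUVEC seeded per well | medium = EGM-2 growth medium on 0.1% gelatin-coated wells | dosing = one compound dose added by pin transfer | signal = immunofluorescence imaging | read-out basis = % PE-positive cells | control set = TNF-alpha, DMSO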
DENV2 CPE – protects cells from dengue virus 2 cytopathic effect; DENV2-infected cells, cytopathic effect rescue, plate reader; actives 1.7% (n = 350,000); CPE inhibition, % at 9.99 µM; in the data active means CPE inhibition above about 20%, passing the limit was not always enough; inconclusive means no clear call, values can overlap the other calls; tested in BHK-21 cells
PglD inh – inhibitors of Campylobacter jejuni PglD acetyltransferase; purified PglD enzyme, DTNB colorimetric CoA detection; inhibition, % at 12.5 µM; actives 0.098% (n = 360,000); AID 602405; in the data active means inhibition above about 16%, passing the limit was not always enough; inconclusive means no clear call, values can overlap the other calls
FGF22 binding – FGF22 (human) thermal shift binding; AID 651658; activity (Tm shift, normalised), % at 9.99 µM; actives 1.5% (n = 340,000); recombinant FGF22 thermal shift, SYPRO orange fluorescence; percent of sucrose octasulfate shift, DMSO zero; Q9HCT0;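 active means mean Tm shift, scaled 0 neutral to 100 positive control, at about 1.3% or above, every replicate too, limit read from the data; inconclusive means no clear call, values can overlap the other calls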
Target sequence (Q9HCT0 whole entry, looked up): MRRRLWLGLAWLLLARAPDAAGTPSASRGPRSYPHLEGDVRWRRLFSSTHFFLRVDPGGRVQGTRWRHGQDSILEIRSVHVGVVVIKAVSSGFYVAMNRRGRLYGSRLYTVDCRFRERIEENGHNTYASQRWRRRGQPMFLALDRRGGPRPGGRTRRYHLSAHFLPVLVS
Of the large screens only hits and unclear results are named; the others gave an inactive call; ! = not active in a repeat. Sampled rows, rich in hits. Any-hit rate of the full collection: about 3.3%.

O=C(COc1ccccc1)N/N=C/c1ccc([N+](=O)[O-])o1	none (no result: C2C12 statin, E-selectin induc, PglD inh)
O=C(C1=C[C@@H](C2CC2)C[C@@H](OCc2ccc(CO)cc2)O1)N1CCOCC1	DENV2 CPE 33!
CCCCNC(=O)C1(C)CCCCN1Cc1ccc(-c2ccccc2)cc1 (stereo not given)	none
COc1ccc(OC2C(=O)N(c3ccc(C)c(C)c3)C2c2ccc(OC)c(OC)c2)cc1 (stereo not given)	FGF22 binding 43.5 (no result: C2C12 statin, E-selectin induc, PglD inh)
C[C@H](CO)N1C[C@H](C)[C@@H](CN(C)C)Oc2c(NC(=O)c3cnccn3)cccc2C1=O	DENV2 CPE 29.7 (no result: E-selectin induc)
Cc1ccc(S(=O)(=O)Nc2ccc3c(c2)C(=O)N([C@@H](C)CO)C[C@H](C)[C@H](CN(C)C(=O)NC(C)C)O3)cc1	DENV2 CPE 32
CCNC(=O)C[C@H]1CC[C@@H]2[C@H](COc3ccc(NC(=O)Nc4cccc(OC)c4)cc3C(=O)N2C)O1	none
CCC1=NN2C(=N)/C(=C\c3cccn3-c3ccc(C)c(C)c3)C(=O)N=C2S1	none (no result: E-selectin induc)
C[C@@H](NC(=O)[C@@H]1[C@@H](CO)[C@@H]2Cn3c(ccc(-c4ccccc4)c3=O)[C@@H]2N1C)c1ccccc1	none
CC(C)C#Cc1ccc2c(c1)O[C@@H](CN(C)C(=O)c1cccnc1)[C@@H](C)CN([C@@H](C)CO)S2(=O)=O	none
COC(=O)c1cc(Br)c(=O)n(CCN2CCOCC2)c1	C2C12 statin 104 (no result: XiGFP reactiv, E-selectin induc, DENV2 CPE, FGF22 binding)
Cn1cnc(S(=O)(=O)N[C@@H]2CC[C@H](CC(=O)NCC3CCCCC3)O[C@@H]2CO)c1	DENV2 CPE 83.9
C[C@H](CO)N1C[C@H](C)[C@@H](CN(C)S(=O)(=O)c2ccccc2)Oc2ccc(N(C)C)cc2CC1=O	none (no result: E-selectin induc)
C[C@H](CO)N1C[C@H](C)[C@H](CN(C)C)Oc2cc(C#Cc3ccncc3)ccc2S1(=O)=O	DENV2 CPE inconclusive
O=C(NCCN1CCOCC1)C(=O)NCC1OCCN1S(=O)(=O)c1ccc(Cl)cc1 (stereo not given)	DENV2 CPE 79
C[C@@H]1CCCCO[C@@H](CN(C)C(=O)NC2CCCCC2)[C@H](C)CN([C@@H](C)CO)C(=O)c2cc(NC(=O)C3CCCCC3)ccc2O1	none
Fc1ccc(C[n+]2csc3ccccc32)cc1	C2C12 statin 74 (no result: XiGFP reactiv, E-selectin induc)
C[C@@H]1CN([C@H](C)CO)C(=O)c2cc(NC(=O)Nc3ccc(F)cc3)ccc2O[C@@H]1CN(C)Cc1ccc(Oc2ccccc2)cc1	none (no result: C2C12 statin)
Cc1nc2sc(C(=O)OCC(=O)N3c4ccccc4CC3C)c(C)c2c(=O)[nH]1 (stereo not given)	FGF22 binding 42.9 (no result: C2C12 statin, PglD inh)
COc1ccc(Br)cc1[C@H]1[C@H]2C=CC[C@@H](C)[C@@H]2C(=O)N1Cc1ccccc1	DENV2 CPE 66
COc1cc(C(=O)NC(C)c2cc(C)ccc2C)ccc1OCC(=O)N1CCOCC1 (stereo not given)	E-selectin induc 144
O=C(Cn1ccc([N+](=O)[O-])n1)NCC1CCCO1 (stereo not given)	DENV2 CPE 27 (no result: C2C12 statin, PglD inh)
CO[C@H](CN(C)S(=O)(=O)c1ccccc1)[C@@H](C)CN(C(=O)Nc1ccccc1F)[C@@H](C)CO	none
O=C(O)CN1C(=O)/C(=C/C=C/c2ccccc2)SC1=S	none (no result: C2C12 statin, DENV2 CPE, PglD inh)
C[C@H]1CN([C@@H](C)CO)C(=O)Cc2cc(NC(=O)Nc3ccc4c(c3)OCO4)ccc2O[C@H]1CN(C)C(=O)Nc1ccccc1	none
CCCNC(=O)C(=O)c1cccn1-c1ccsc1C(=O)OC	C2C12 statin 119 (no result: XiGFP reactiv, E-selectin induc, DENV2 CPE, FGF22 binding)
C[C@H](CO)N1C[C@H](C)[C@H](CN(C)C(=O)NC2CCCCC2)Oc2ccc(NC(=O)Cc3ccccc3)cc2C1=O	DENV2 CPE 33
O=C(c1ccc(Br)cc1)c1cc2ccc(O)cc2oc1=O	E-selectin induc 46.4
C[C@@H]1CN([C@@H](C)CO)C(=O)c2cc(NC(=O)c3ccncc3)ccc2O[C@@H](C)CCCCO[C@H]1CN(C)C(=O)CCCN(C)C	none (no result: C2C12 statin)
C[C@H](CO)N1C[C@H](C)[C@H](CN(C)Cc2ccc(-c3ccccc3)cc2)Oc2ccc(NS(=O)(=O)c3cccs3)cc2CC1=O	DENV2 CPE 50.9
C/C(Cn1ncc(N2CCOCC2)c(Cl)c1=O)=N\O	DENV2 CPE 29
C[C@H]1CN([C@@H](C)CO)C(=O)c2cc(NC(=O)CCCCCC(=O)Nc3ccccc3N)ccc2O[C@@H]1CN(C)C(=O)Nc1ccccc1	none (no result: C2C12 statin, PglD inh)
COc1cc(OC)cc(C(=O)N[C@H](C(=O)OCC(=O)Nc2ccc(C(C)C)cc2)C(C)C)c1	E-selectin induc 63.6 (no result: C2C12 statin, PglD inh)
C[C@@H]1CN([C@@H](C)CO)C(=O)Cc2cc(NS(=O)(=O)c3ccc(Cl)cc3)ccc2O[C@@H]1CN(C)Cc1ccc(C(=O)O)cc1	none (no result: PglD inh)
Cc1ccnc(NC2CCCCC2)c1	FGF22 binding 44 (no result: C2C12 statin, E-selectin induc, PglD inh)
COc1cccc(S(=O)(=O)N(C)C[C@@H]2Oc3ncc(C#Cc4ccc(F)cc4)cc3C(=O)N([C@H](C)CO)C[C@@H]2C)c1	DENV2 CPE inconclusive
COc1ccc(C(=O)c2nc3c(n2O)CCCC3)cc1OC	C2C12 statin 122.5 (no result: XiGFP reactiv, E-selectin induc, DENV2 CPE, FGF22 binding)
Cc1c(C(=O)Nc2ccc(OCc3ccccc3)cc2)cccc1[N+](=O)[O-]	C2C12 statin inconclusive (no result: XiGFP reactiv, E-selectin induc, DENV2 CPE, FGF22 binding)
CC(C)NC(=O)Nc1ccc2c(c1)C(=O)N(C)[C@@H]1CC[C@H](CC(=O)Nc3ccccc3)O[C@H]1CO2	none
O=C(c1ccccc1F)N1C[C@@H]2[C@H](c3ccccc31)[C@@H](CO)N2C(=O)c1ccncc1	none
Cc1ccc(S(=O)(=O)N(C)C(=O)NC(=O)NS(=O)(=O)c2ccccc2)cc1	FGF22 binding 44 (no result: E-selectin induc)
CCOC(=O)/C(C#N)=C1/C=CN(Cc2ccccc2)C=N1	none (no result: XiGFP reactiv, E-selectin induc, DENV2 CPE, FGF22 binding)
CCc1nnc(NS(=O)(=O)c2ccc(NC(=O)OC)cc2)s1	none (no result: XiGFP reactiv, E-selectin induc, DENV2 CPE, FGF22 binding)
O=C(c1ccc2c(c1)OCO2)N1CC(=O)N2[C@@H](CO)[C@H](c3ccc(C#Cc4ccccc4)cc3)[C@@H]2C1	none (no result: C2C12 statin, PglD inh, FGF22 binding)
Cc1ccc(NC(=O)CN2CCN(C(=O)C3CCCO3)CC2)c(C)c1 (stereo not given)	none
Cc1noc(C)c1NC(=O)N(C)C[C@@H]1Oc2ccc(NS(=O)(=O)c3cccs3)cc2C(=O)N([C@H](C)CO)C[C@@H]1C	none
COc1ccc(C#Cc2ccc3c(c2)O[C@H](CN(C)C(=O)c2ccccn2)[C@@H](C)CN([C@@H](C)CO)S3(=O)=O)cc1	none
